Key:
Format in all cases: functional
[1] = tested on: Digitaria sanguinalis; experiment: Herbicidal activity against Digitaria sanguinalis (hairy crabgrass) assessed as inhibition of fresh weed plant weight at 1500 g/ha using pre-emergence treatment protocol
[2] = tested on: Amaranthus retroflexus; experiment: Herbicidal activity against Amaranthus retroflexus assessed as inhibition of fresh weed plant weight at 1500 g/ha using post-emergence treatment protocol
How it was run: (§1)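 Test compounds made up as emulsions by dissolving in 100 µL N,N-dimethylformamide, then adding a little Tween 20 and water. For post-emergence, weed seedlings at one leaf and one stem were sprayed at the same rates as the pre-emergence test. Fresh weight was recorded 15 days after treatment and expressed as percent inhibition versus controls. All treatments were run in triplicate.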

[3] = tested on: Amaranthus retroflexus; experiment: Herbicidal activity against Amaranthus retroflexus assessed as inhibition of fresh weed plant weight at 1500 g/ha using pre-emergence treatment protocol
[4] = tested on: Digitaria sanguinalis; experiment: Herbicidal activity against Digitaria sanguinalis (hairy crabgrass) assessed as inhibition of fresh weed plant weight at 1500 g/ha using post-emergence treatment protocol; how it was run: as §1
[5] = tested on: Brassica rapa subsp. oleifera; experiment: Herbicidal activity against Brassica rapa subsp. oleifera assessed as inhibition of fresh weed plant weight at 1500 g/ha using post-emergence treatment protocol; how it was run: as §1
[6] = tested on: Brassica rapa subsp. oleifera; experiment: Herbicidal activity against Brassica rapa subsp. oleifera assessed as inhibition of fresh weed plant weight at 1500 g/ha using pre-emergence treatment protocol
[7] = tested on: Echinochloa crus-galli; experiment: Herbicidal activity against Echinochloa crus-galli (barnyard grass) assessed as inhibition of fresh weed plant weight at 1500 g/ha using pre-emergence treatment protocol
[8] = tested on: Echinochloa crus-galli; experiment: Herbicidal activity against Echinochloa crus-galli (barnyard grass) assessed as inhibition of fresh weed plant weight at 1500 g/ha using post-emergence treatment protocol; how it was run: as §1

## CCOc1cc(-n2nnc3c(cnn3C)c2=O)c(F)cc1Cl
[1]
  inhibition at 1500 g/ha: 0%
[2]
  inhibition at 1500 g/ha: 70.6%
[3]
  inhibition at 1500 g/ha: 0%
[4]
  inhibition at 1500 g/ha: 0%
[5]
  inhibition at 1500 g/ha: 21.5%
[6]
  inhibition at 1500 g/ha: 29.8%
[7]
  inhibition at 1500 g/ha: 12.4%
[8]
  inhibition at 1500 g/ha: 20.2%

## CCCCOc1cc(-n2nnc3c(cnn3C)c2=O)c(F)cc1Cl
[1]
  inhibition at 1500 g/ha: 0%
[2]
  inhibition at 1500 g/ha: 16.6%
[3]
  inhibition at 1500 g/ha: 0%
[4]
  inhibition at 1500 g/ha: 0%
[5]
  inhibition at 1500 g/ha: 16.1%
[6]
  inhibition at 1500 g/ha: 4.8%
[7]
  inhibition at 1500 g/ha: 0%
[8]
  inhibition at 1500 g/ha: 0%

## CCCCCOc1cc(-n2nnc3c(cnn3C)c2=O)c(F)cc1Cl
[1]
  inhibition at 1500 g/ha: 0%
[2]
  inhibition at 1500 g/ha: 23.2%
[3]
  inhibition at 1500 g/ha: 0%
[4]
  inhibition at 1500 g/ha: 0%
[5]
  inhibition at 1500 g/ha: 6.1%
[6]
  inhibition at 1500 g/ha: 13.9%
[7]
  inhibition at 1500 g/ha: 1.1%
[8]
  inhibition at 1500 g/ha: 15.3%

## Cn1ncc2c(=O)n(-c3cc(OC/C=C/Cl)c(Cl)cc3F)nnc21
[1]
  inhibition at 1500 g/ha: 1.4%
[2]
  inhibition at 1500 g/ha: 14%
[3]
  inhibition at 1500 g/ha: 0%
[4]
  inhibition at 1500 g/ha: 0%
[5]
  inhibition at 1500 g/ha: 2.9%
[6]
  inhibition at 1500 g/ha: 0%
[7]
  inhibition at 1500 g/ha: 9.7%
[8]
  inhibition at 1500 g/ha: 11.1%

## C=C(Cl)COc1cc(-n2nnc3c(cnn3C)c2=O)c(F)cc1Cl
[1]
  inhibition at 1500 g/ha: 0%
[2]
  inhibition at 1500 g/ha: 54.1%
[3]
  inhibition at 1500 g/ha: 11%
[4]
  inhibition at 1500 g/ha: 0%
[5]
  inhibition at 1500 g/ha: 0%
[6]
  inhibition at 1500 g/ha: 0%
[7]
  inhibition at 1500 g/ha: 15.9%
[8]
  inhibition at 1500 g/ha: 31.1%

## Cn1ncc2c(=O)n(-c3cc(OCC#N)c(Cl)cc3F)nnc21
[1]
  inhibition at 1500 g/ha: 2.3%
[2]
  inhibition at 1500 g/ha: 100%
[3]
  inhibition at 1500 g/ha: 40.5%
[4]
  inhibition at 1500 g/ha: 0%
[5]
  inhibition at 1500 g/ha: 31.3%
[6]
  inhibition at 1500 g/ha: 0%
[7]
  inhibition at 1500 g/ha: 17.5%
[8]
  inhibition at 1500 g/ha: 32.6%

## COCCOCOc1cc(-n2nnc3c(cnn3C)c2=O)c(F)cc1Cl
[1]
  inhibition at 1500 g/ha: 2.3%
[2]
  inhibition at 1500 g/ha: 74.9%
[3]
  inhibition at 1500 g/ha: 51.8%
[4]
  inhibition at 1500 g/ha: 0%
[5]
  inhibition at 1500 g/ha: 28%
[6]
  inhibition at 1500 g/ha: 0%
[7]
  inhibition at 1500 g/ha: 5.6%
[8]
  inhibition at 1500 g/ha: 43.6%

## C#CCOc1cc(-n2nnc3c(cnn3C)c2=O)c(F)cc1Cl
[1]
  inhibition at 1500 g/ha: 0%
[2]
  inhibition at 1500 g/ha: 0%
[3]
  inhibition at 1500 g/ha: 0%
[4]
  inhibition at 1500 g/ha: 19.6%
[5]
  inhibition at 1500 g/ha: 9.2%
[6]
  inhibition at 1500 g/ha: 12.7%
[7]
  inhibition at 1500 g/ha: 0%
[8]
  inhibition at 1500 g/ha: 20.8%

## C=CCOc1cc(-n2nnc3c(cnn3C)c2=O)c(F)cc1Cl
[1]
  inhibition at 1500 g/ha: 0%
[2]
  inhibition at 1500 g/ha: 0%
[3]
  inhibition at 1500 g/ha: 10.6%
[4]
  inhibition at 1500 g/ha: 17.9%
[5]
  inhibition at 1500 g/ha: 1.2%
[6]
  inhibition at 1500 g/ha: 7.4%
[7]
  inhibition at 1500 g/ha: 11%
[8]
  inhibition at 1500 g/ha: 28%

## CCOC(=O)Oc1cc(-n2nnc3c(cnn3C)c2=O)c(F)cc1Cl
[1]
  inhibition at 1500 g/ha: 0%
[2]
  inhibition at 1500 g/ha: 7.7%
[3]
  inhibition at 1500 g/ha: 0%
[4]
  inhibition at 1500 g/ha: 0%
[5]
  inhibition at 1500 g/ha: 0%
[6]
  inhibition at 1500 g/ha: 0%
[7]
  inhibition at 1500 g/ha: 19.8%
[8]
  inhibition at 1500 g/ha: 37.7%

## C#CCOc1cc(-n2nnc3c(c(C(F)(F)F)nn3C)c2=O)c(F)cc1Cl
[1]
  inhibition at 1500 g/ha: 6.7%
[2]
  inhibition at 1500 g/ha: 5.5%
[3]
  inhibition at 1500 g/ha: 15.5%
[4]
  inhibition at 1500 g/ha: 0%
[5]
  inhibition at 1500 g/ha: 32.7%
[6]
  inhibition at 1500 g/ha: 21.6%
[7]
  inhibition at 1500 g/ha: 0%
[8]
  inhibition at 1500 g/ha: 2.4%

## C#CCOc1cc(-n2nnc3c(c(C)nn3C)c2=O)c(F)cc1Cl
[1]
  inhibition at 1500 g/ha: 38.3%
[2]
  inhibition at 1500 g/ha: 0%
[3]
  inhibition at 1500 g/ha: 0%
[4]
  inhibition at 1500 g/ha: 0%
[5]
  inhibition at 1500 g/ha: 0%
[6]
  inhibition at 1500 g/ha: 9.5%
[7]
  inhibition at 1500 g/ha: 0%
[8]
  inhibition at 1500 g/ha: 0%

## C=CCOc1cc(-n2nnc3c(c(C)nn3C)c2=O)c(F)cc1Cl
[1]
  inhibition at 1500 g/ha: 0%
[2]
  inhibition at 1500 g/ha: 14.7%
[3]
  inhibition at 1500 g/ha: 0%
[4]
  inhibition at 1500 g/ha: 16.6%
[5]
  inhibition at 1500 g/ha: 7.5%
[6]
  inhibition at 1500 g/ha: 7.8%
[7]
  inhibition at 1500 g/ha: 17.2%
[8]
  inhibition at 1500 g/ha: 21%

## C=CCN1C(=O)COc2cc(F)c(-n3nnc4c(cnn4C)c3=O)cc21
[1]
  inhibition at 1500 g/ha: 0%
[2]
  inhibition at 1500 g/ha: 20.3%
[3]
  inhibition at 1500 g/ha: 30.6%
[4]
  inhibition at 1500 g/ha: 27%
[5]
  inhibition at 1500 g/ha: 20.9%
[6]
  inhibition at 1500 g/ha: 17.5%
[7]
  inhibition at 1500 g/ha: 24.4%
[8]
  inhibition at 1500 g/ha: 9.1%

## C#CCN1C(=O)COc2cc(F)c(-n3nnc4c(c(C(F)(F)F)nn4C)c3=O)cc21
[1]
  inhibition at 1500 g/ha: 8.3%
[2]
  inhibition at 1500 g/ha: 0%
[3]
  inhibition at 1500 g/ha: 0%
[4]
  inhibition at 1500 g/ha: 0%
[5]
  inhibition at 1500 g/ha: 20.8%
[6]
  inhibition at 1500 g/ha: 0%
[7]
  inhibition at 1500 g/ha: 3%
[8]
  inhibition at 1500 g/ha: 8.2%

## C=CCN1C(=O)COc2cc(F)c(-n3nnc4c(c(C(F)(F)F)nn4C)c3=O)cc21
[1]
  inhibition at 1500 g/ha: 0%
[2]
  inhibition at 1500 g/ha: 0%
[3]
  inhibition at 1500 g/ha: 1.2%
[4]
  inhibition at 1500 g/ha: 0%
[5]
  inhibition at 1500 g/ha: 12%
[6]
  inhibition at 1500 g/ha: 0%
[7]
  inhibition at 1500 g/ha: 0%
[8]
  inhibition at 1500 g/ha: 13.6%

## C#CCN1C(=O)COc2cc(F)c(-n3nnc4c(c(C)nn4C)c3=O)cc21
[1]
  inhibition at 1500 g/ha: 57%
[2]
  inhibition at 1500 g/ha: 0%
[3]
  inhibition at 1500 g/ha: 30%
[4]
  inhibition at 1500 g/ha: 0%
[5]
  inhibition at 1500 g/ha: 0%
[6]
  inhibition at 1500 g/ha: 44.4%
[7]
  inhibition at 1500 g/ha: 15.8%
[8]
  inhibition at 1500 g/ha: 0%

## C=CCN1C(=O)COc2cc(F)c(-n3nnc4c(c(C)nn4C)c3=O)cc21
[1]
  inhibition at 1500 g/ha: 47.7%
[2]
  inhibition at 1500 g/ha: 0%
[3]
  inhibition at 1500 g/ha: 50%
[4]
  inhibition at 1500 g/ha: 0%
[5]
  inhibition at 1500 g/ha: 0%
[6]
  inhibition at 1500 g/ha: 34.6%
[7]
  inhibition at 1500 g/ha: 22.3%
[8]
  inhibition at 1500 g/ha: 0%

## Cn1ncc2c(=O)n(-c3cc(O)c(Cl)cc3F)nnc21
[1]
  inhibition at 1500 g/ha: 0%
[2]
  inhibition at 1500 g/ha: 25.1%
[3]
  inhibition at 1500 g/ha: 23.7%
[4]
  inhibition at 1500 g/ha: 9.2%
[5]
  inhibition at 1500 g/ha: 27.9%
[6]
  inhibition at 1500 g/ha: 0%
[7]
  inhibition at 1500 g/ha: 3.5%
[8]
  inhibition at 1500 g/ha: 13.2%

## COc1cc(-n2nnc3c(cnn3C)c2=O)c(F)cc1Cl
[1]
  inhibition at 1500 g/ha: 0%
[2]
  inhibition at 1500 g/ha: 37.5%
[3]
  inhibition at 1500 g/ha: 40.5%
[4]
  inhibition at 1500 g/ha: 20.6%
[5]
  inhibition at 1500 g/ha: 28.3%
[6]
  inhibition at 1500 g/ha: 0%
[7]
  inhibition at 1500 g/ha: 11.3%
[8]
  inhibition at 1500 g/ha: 1%

From ChEMBL document CHEMBL3044834, “Novel protoporphyrinogen oxidase inhibitors: 3H-pyrazolo[3,4-d][1,2,3]triazin-4-one derivatives” (J Agric Food Chem, 2008)
